High-throughput results as filed in PubChem BioAssay.
PAFAH2 inh – inhibitors of human PAFAH2 | Q99487 | recombinant PAFAH2, FP-rhodamine activity probe, fluorescence polarization | inhibition, % at 3.39 µM | 340,000 compounds, 0.99% hits | AID 492956;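 active = inhibition above the mean over all tested compounds plus 3 SD, cut at about 30% in these data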;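 note: inhibitors block probe labeling of enzyme so polarization drops; 0% = enzyme with DMSO and 100% = wells lacking PAFAH2 protein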
Apaf-1 inh – blocks human Apaf-1 apoptosome activity. reconstituted apoptosome caspase-3 activity, DEVD-Rh110 fluorescence. inhibition, % at 20 µM. 330,000 compounds, 0.71% hits; active = inhibition of at least 40% at 20 µM;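 note: plate controls were DMSO wells for no effect and DEVD-CHO caspase inhibitor wells for full effect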
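Material: biochemical Apaf-1 apoptosome reconstitution. Medium: Hepes buffer, pH 7.5. Also added: cytochrome c activation, bis-DEVD rhodamine 110 substrate. Timing: 30 min compound preincubation, 50 min activation, room temperature. Measured by: rhodamine 110 fluorescence at Ex 480/Em 540 nm.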
PAFAH1B2 inh – PAFAH1B2 (human) inhibition; P68402; recombinant PAFAH1B2, FP-rhodamine activity probe, fluorescence polarization; inhibition, % at 3.39 µM; 340,000 compounds, 1.2% hits; AID 492953;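 active = inhibition above the mean of all tested compounds plus 3 SD, cut at about 24% in these data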;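 note: 0% = enzyme with DMSO and 100% = wells lacking PAFAH1B2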
PREPL inhibitor – inhibits the human prolyl oligopeptidase-like enzyme; Q4J6C6; recombinant PREPL, fluorescence polarization activity-based probe; inhibition, % at 5.96 µM; 320,000 compounds, 0.68% hits; AID 2751; in the data active = inhibition above about 43%;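 note: 0% = enzyme with DMSO and 100% = wells lacking enzyme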
pPAFAH inh – inhibitors of human plasma PAF acetylhydrolase (pPAFAH); inhibition, % at 3.39 µM; 330,000 compounds, 1.5% hits; recombinant pPAFAH, FP-rhodamine probe fluorescence polarization; Q13093;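 active = inhibition above the mean inhibition across the screen plus 3 SD, cut at about 25% in these data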;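 note: inhibitors block binding of the rhodamine activity-based probe so polarization drops; 0% = enzyme with DMSO and 100% = wells lacking pPAFAH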
Target sequence (Q13093 whole entry, looked up): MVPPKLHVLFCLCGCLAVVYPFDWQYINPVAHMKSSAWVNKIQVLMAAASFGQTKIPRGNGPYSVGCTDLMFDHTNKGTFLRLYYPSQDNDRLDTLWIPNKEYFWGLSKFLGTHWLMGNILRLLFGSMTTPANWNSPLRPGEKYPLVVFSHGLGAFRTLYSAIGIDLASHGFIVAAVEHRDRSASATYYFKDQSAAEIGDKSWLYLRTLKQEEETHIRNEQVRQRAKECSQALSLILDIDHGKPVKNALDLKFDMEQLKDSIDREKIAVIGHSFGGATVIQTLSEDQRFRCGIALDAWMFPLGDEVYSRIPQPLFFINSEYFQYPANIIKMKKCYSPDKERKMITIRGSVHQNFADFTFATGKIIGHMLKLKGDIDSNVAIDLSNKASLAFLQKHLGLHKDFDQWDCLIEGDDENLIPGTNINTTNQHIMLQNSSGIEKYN
PAFAH1B3 FP inh – inhibitors of human PAFAH1B3. Q15102. recombinant PAFAH1B3, FP-rhodamine probe, fluorescence polarization. inhibition, % at 3.39 µM. 340,000 compounds, 0.28% hits. AID 492972;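 active = inhibition above the screen-wide average of all tested compounds plus 3 SD, cut at about 25% in these data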;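 note: 0% = enzyme with DMSO only and 100% = wells lacking PAFAH1B3 protein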
pPAFAH confirm – confirmation of human plasma PAF acetylhydrolase (pPAFAH) inhibitors; inhibition, % at 3.39 µM; AID 463230; recombinant pPAFAH, FP-Rh probe fluorescence polarization; 2,300 compounds, 72% hits; shares compounds with pPAFAH inh;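 active = mean inhibition of the triplicate above the hit cutoff set for the earlier primary screen, cut at about 25% in these data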;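 note: 0% = enzyme with DMSO and 100% = wells lacking pPAFAH enzyme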
Active calls of the source: *; · = no result given. Hits are enriched below; roughly 3.5% of the tested compounds scored in any of these assays.

SMILES	PAFAH2 inh	Apaf-1 inh	PAFAH1B2 inh	PREPL inhibitor	pPAFAH inh	PAFAH1B3 FP inh	pPAFAH confirm
O=C(CSc1c(F)c(F)cc(F)c1F)Nc1ccc(C2SCCS2)cc1	7	-18	-3	-2	90*	8	4
COc1cc(/C=C2/SC(=S)N(Cc3ccccc3)C2=O)ccc1OCC(=O)O	5	21	2	-13	49*	-4	28*
C/C(CCC(=O)O)=N/Nc1ccc([N+](=O)[O-])cc1[N+](=O)[O-]	-1	9	-4	26	-2	3	·
COc1ccccc1OCC(=O)Nc1nc(C)c(C)s1	2	5	0	-3	-1	5	·
CCCCC(=O)NC(c1cccs1)c1cc(Cl)c2cccnc2c1O (centres undefined)	17	8	6	5	45*	13	32*
CCOC(=O)C(C(C)=O)c1c(Br)c(O)c(O)c2c(C(=O)c3ccc(C)cc3)coc12 (centres undefined)	11	7	2	16	47*	5	35*
O=C(O)c1ccc(N/N=C/c2cn(Cc3ccccc3F)c3ccccc23)cc1	10	-7	8	27	46*	14	63*
CCOC(=O)C1Nc2ccc(Br)cc2C2C=CCC12 (centres undefined)	14	16	6	9	35*	12	4
CC(C)Cc1nnc(NC(=O)C23CC4CC(CC(C4)C2)C3)s1	5	19	20	13	-1	0	·
Cc1nc2nc(-c3ccccc3)cc(=O)n2[nH]1	3	14	-1	8	5	7	·
O=C(O)C1Nc2c(Cl)cc(Cl)cc2C2C=CCC12 (centres undefined)	82*	·	36*	11	81*	22	43*
COc1ccc(/C=C/c2ccc3c(Br)ccc(O)c3n2)cc1	4	6	1	15	11	0	·
O=C(O)/C(CC(=O)c1ccc(Cl)cc1)=N/Nc1ccc([N+](=O)[O-])cc1[N+](=O)[O-]	21	4	20	26	35*	10	72*
O=C(O)C1Nc2c(O)cccc2C2C=CCC12 (centres undefined)	50*	35	36*	42	88*	40*	42*
O=C(Sc1cccc2cccnc12)c1ccc(F)cc1	·	-14	·	·	·	·	·
COc1ccc(F)cc1CN1CCN(C(=O)CCC(=O)Nc2nnc(C3CCCCC3)s2)CC1	-1	16	1	14	0	-1	·
O=C(CSC1=NS(=O)(=O)c2cc(Cl)ccc2N1)Nc1ccccc1C(F)(F)F	4	15	6	7	-7	6	·
Cc1sc2c(=O)n3c(nc2c1C(=O)NCCCN1CCOCC1)CCCCC3	-4	-8	1	11	5	-4	·
CC(=O)Nc1c(Cl)cc2c(c1Cl)Cc1cc(C#N)ccc1-2	2	·	1	·	·	2	·
Cc1cc(C)nc(SCC(=O)N/N=C\C(Br)=C\c2ccccc2)n1	6	1	2	5	3	-2	·
CCCCCCCCCCCCN1[C@@H](CC(=O)O)c2cc(F)ccc2S1(=O)=O	-2	24	31*	-3	48*	-3	34*
COc1ccc(CCNC(=O)Cc2ccc(NC3=NC4CS(=O)(=O)CC4S3)cc2)c(OC)c1 (centres undefined)	3	-4	4	8	36*	5	1
O=C(OCC(=O)c1ccc(Cl)s1)c1ccc2ccccc2n1	3	20	-5	7	24	5	·
O=C1CCCC2=C1C(c1ccco1)Nc1ccc3ccccc3c12 (centres undefined)	26	15	2	10	40*	3	29*
Cc1cc2c(=O)n(C)c(SCC(=O)Nc3ccc(F)cc3)nc2s1	-1	·	10	·	·	11	·
SMILES	PAFAH2 inh	Apaf-1 inh	PAFAH1B2 inh	PREPL inhibitor	pPAFAH inh	PAFAH1B3 FP inh	pPAFAH confirm
O=C(O)C1Nc2ccc(Br)cc2C2C=CCC12 (centres undefined)	79*	10	47*	24	70*	40*	61*
O=C(Nc1ccc(Br)c2ccccc12)c1ccc2ccccc2c1O	48*	·	18	17	36*	22	52*
CCOC(=O)c1cc2nc(OCC)nc(OCC)c2[nH]1	-3	·	2	·	·	10	·
Cc1cc2nc3c(=O)n(CCc4ccccc4)c(=O)[nH]c3nc2cc1N	26	10	9	35	56*	12	20
COc1ccc(Cl)cc1C(=O)NNC(=O)CNC(=O)c1ccco1	1	-1	6	15	-2	0	·
CCOc1ccc(CNc2ccc(N3CCN(Cc4ccccc4)CC3)cc2)cc1	-3	-4	-4	17	5	11	·
S=c1[nH]nc(-c2ccc(Cl)cc2)n1/N=C/C=C/c1ccco1	·	14	·	-53	39*	·	13
Cc1ccc(NC(=O)COC(=O)c2ccc[n+]([O-])c2)c(Br)c1	-2	-4	-4	1	3	4	·
Cc1ccccc1NC(=O)c1c(C)[nH]c(=S)c(C#N)c1-c1ccc(Cl)cc1	·	-8	·	6	5	·	·
O=c1oc2ccccc2c2oc3cc(O)c(O)cc3c12	34*	-8	-1	26	73*	9	81*
O=c1ccc2c(-c3ccccc3)c3ccc(O)cc3oc-2c1	60*	13	47*	34	53*	39*	47*
O=C(Nc1cccc(Cl)c1)Nc1nnc(-c2ccncc2)s1	8	18	7	7	42*	-4	35*
O=c1oc2ccccc2c(O)c1Cc1cc(Cl)c2cccnc2c1O	20	-1	6	4	50*	14	66*
COc1ccc(NC(=O)Cc2ccsc2)c(OC)c1	-2	4	6	-1	7	8	·
CCC(C)Sc1nc2c(c(=O)[nH]1)C(c1cccs1)C1=C(CCCC1=O)N2 (centres undefined)	8	1	10	7	38*	8	20
CCOc1ccccc1NC(=O)c1cccc(S(=O)(=O)N(Cc2ccccc2)c2ccccc2OC)c1	-9	8	-5	-4	2	-4	·
O=c1cc(-c2ccccc2)nc2c(-c3ccccc3)c(C(F)(F)F)[nH]n12	·	4	·	-1	45*	·	54*
O=C(CC1CC2CCC1C2)OCC(=O)c1c[nH]c2ccccc12 (centres undefined)	-5	14	-2	3	4	-4	·
